Published values from different studies.
Target: cAMP-dependent protein kinase catalytic subunit alpha (PRKACA, Homo sapiens, UniProt P17612)

C[C@@H](c1ccc(-n2cnc3c(N)ncnc32)cc1)N1CCc2nn(C)c(Cc3ccccc3)c2C1=O — remaining binding (binding; competition with immobilised ligand; 0.1 µM): 100%
O=C(NCCCN1CCOCC1)c1ccc(Nc2ncc(Cl)c(-c3ccc(Cl)s3)n2)cc1 — remaining binding (binding; competition with immobilised ligand; 1 µM): 100%
CN(CCCC(F)(F)F)c1nccc(-c2cnn3ncccc23)n1 — remaining binding (binding; 1 µM): 100%
O=C(N1CCS(=O)(=O)CC1)N1C[C@H](c2ccc(OC(F)(F)F)cc2)C[C@H](c2nc(C3CC3)no2)C1 — remaining binding (cell-free assay; competition with immobilised ligand; 1 µM): 100%
C=CC(=O)N1CCC(C(=O)NCC(=O)N2CCN(c3nc(-c4cnc(N)nc4C(F)F)nc(N4CCOCC4)n3)CC2)CC1 — remaining binding (binding; competition with immobilised ligand; 1 µM): 100%
COCCOc1nc(-c2ccc(Cl)nc2)nc2c1CN(C(=O)c1ncn3ccccc13)CC2 — remaining binding (cell-free assay; competition with immobilised ligand; 0.1 µM): 82%
COc1cnc(Nc2cccc(S(N)(=O)=O)c2)nc1N1CCN(c2ccccc2)C(=O)C1 — remaining binding (binding; competition with immobilised ligand; 1 µM): 100%
C[C@@H]1CN(c2ccc3ncc(-c4ccc5[nH]nc(C6CC6)c5c4)n3n2)C[C@H](C)O1 — remaining binding (binding; competition with immobilised ligand; 0.5 µM): 100%
c1cnn2ncc(-c3ccnc(N4CCC45COC5)n3)c2c1 — remaining binding (binding; 1 µM): 100%
Cc1c(C(=O)O)cc(-c2ccc(C3CCNCC3)cc2)c2ccc(-c3ccc(C(F)(F)F)cc3)cc12 — remaining binding (cell-free assay; competition with immobilised ligand; 1 µM): 100%
FC(F)(F)Oc1cccc(-c2cnc3ccc(-c4ccncc4)nn23)c1 — remaining binding (cell-free assay; competition with immobilised ligand; 5 µM): 91%
c1cncc(-c2cccc(Nc3nccc(NC4CCCCC4)n3)c2)c1 — remaining binding (binding; competition with immobilised ligand; 10 µM): 50%
O=C(Nc1c[nH]nc1C(=O)NC1CCNCC1)c1cc(F)cc(F)c1 — remaining binding (binding; competition with immobilised ligand; 1 µM): 100%
CN(C)c1nccc(-c2cnn3ncccc23)n1 — remaining binding (binding; 1 µM): 100%
c1ccc(N2CCN(Cc3nc4ccccc4[nH]3)CC2)nc1 — remaining binding (cell-free assay; competition with immobilised ligand; 1 µM): 91%
N#Cc1ccccc1CSc1nnc2c(n1)[nH]c1ccccc12 — remaining binding (binding; competition with immobilised ligand; 10 µM): 72%
Cc1cnc(Nc2ccc(C(=O)N3CCC(N4CCCC4)CC3)cc2)nc1-c1cc2ccccc2s1 — remaining binding (binding; competition with immobilised ligand; 1 µM): 67%
COc1ccc2c(c1)O[C@@H](c1ccc(OC)c(OC)c1)C[C@H]2NC(=O)C1(c2ccc3c(c2)OC(F)(F)O3)CC1 — remaining binding (cell-free assay; competition with immobilised ligand; 1 µM): 100%
O=C(c1ccc(Nc2ncc(Cl)c(-c3cc4ccccc4s3)n2)cc1)N1CCC(N2CCCC2)CC1 — remaining binding (binding; competition with immobilised ligand; 1 µM): 90%
CNC(=O)c1ccc(Nc2ncc(C(F)(F)F)c(NCc3nccnc3N(C)S(C)(=O)=O)n2)cc1 — remaining binding (cell-free assay; competition with immobilised ligand; 0.1 µM): 100%
C[C@H]1CCN(c2nccc(-c3cnn4ncccc34)n2)C1 — remaining binding (binding; 1 µM): 100%
